# KCNK3 block: human KCNK3 channel inhibitors, primary screen, CHO cells, FluxOR thallium flux, B-score | B-score at 10 µM | 340,000 tested, 0.84% active | FluxOR fluorescence; hits give low values | Potassium channel subfamily K member 3 (Homo sapiens), O14649 | AID 602410, 2012;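 active means B-score under library mean minus 4 SD, starting fluorescence ratio at most library mean plus 5 SD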;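 further: more negative B-score means stronger inhibition of thallium flux through KCNK3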
# KCNK9 inh: KCNK9 potassium channel inhibitors, primary screen, HEK293 cells, thallium flux; Potassium channel subfamily K member 9 (Homo sapiens), Q9NPC2; FluxOR thallium flux fluorescence; hits give low values; B-score at 10 µM; 310,000 tested, 1.2% active;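 active means ratio B-score over 3 SD below the library mean, with starting fluorescence within 5 SD of its mean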;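 further: negative B-score means less thallium flux so channel inhibition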
# hERG protect: hERG rescue from dofetilide block, primary screen, cell-based, CHO-hERG, FluxOR thallium flux, dofetilide IC70. Voltage-gated inwardly rectifying potassium channel KCNH2 (Homo sapiens), Q12809. dofetilide IC70 present. activation (rescue from dofetilide block), less the hit threshold, % at 10 µM. 310,000 tested, 0.51% active;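 active means activation above the mean of controls blocked by dofetilide plus 5 SD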;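 further: thallium influx through hERG after potassium depolarization seen as dye fluorescence rise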
# KCNQ1 pot: potentiators or activators of KCNQ1 channel, primary screen, cell-based, thallium flux, high-throughput | Potassium voltage-gated channel subfamily KQT member 1 (Homo sapiens), P51787 | CHO-K1 KCNQ1, thallium flux FluxOR fluorescence; hits give high values | B-score at 10 µM | 310,000 tested, 0.35% active | AID 2648, 2010;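 active means fluorescence ratio B-score, a plate-corrected score, at least three library SD, with initial intensity B-score within 5 SD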
#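 Medium – assay buffer, equal DMSO in all wells · Material – CHO-K1 cell line with stable KCNQ1 potassium channel expression · Signal – kinetic FluxOR thallium fluorescence, 10-s 1-Hz baseline, 110-s post-stimulus read · Compound – single concentration per compound, DMSO matched to controls · Schedule – 37 °C overnight plating, 90-min dark dye load, 20-min compound pretreatment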
# KCNQ1 block: inhibitors of human KCNQ1 channel, primary screen, cell-based, thallium flux, high-throughput; CHO-K1 KCNQ1, FluxOR thallium flux fluorescence; hits give high values; 310,000 tested, 1.3% active; Potassium voltage-gated channel subfamily KQT member 1 (Homo sapiens), P51787; B-score at 10 µM;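 active means compounds whose thallium flux B-score, printed positive for inhibition, exceeds three library SD while starting fluorescence stays within three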;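 further: channel opened by potassium depolarization with thallium stimulus after 20 min compound exposure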
# Kir21 inh: inhibitors of mouse Kir2.1 inward-rectifier potassium channel; HEK293-Kir2.1, FluxOR thallium flux fluorescence; hits give low values; Inward rectifier potassium channel 2 (Mus musculus), P35561; 310,000 tested, 0.85% active; B-score at 10 µM;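 active means fluorescence ratio B-score at or below minus 3 SD of library scores, with starting-brightness B-score within 2 SD, cut at about -4.2 in these data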;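 further: channel flux triggered by added potassium and thallium sulfate stimulus; B-score of peak minus minimum fluorescence over baseline after thallium stimulus; more negative B-score means stronger Kir2.1 block with less thallium influx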
# KCNK9 block conf: KCNK9 potassium channel inhibitors, confirmation, HEK293 cells, thallium flux, duplicate. shares compounds with KCNK9 inh. FluxOR thallium flux fluorescence. inhibition, % at 10 µM. 4,900 tested, 43% active. AID 492992, 2010;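 active means thallium signal inhibited by more than 5 SD of the compound-free buffer control wells, on both duplicate plates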;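 further: 0% = assay buffer control wells without compound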
# Kir2-1 spec: mouse Kir2.1 channel inhibition, confirmation, selectivity assay for KCNK9 modulator project, cell-based, HEK293, thallium flux. shares compounds with KCNK9 inh. Kir2.1 cells, FluxOR thallium flux fluorescence. inhibition, % at 10 µM. 4,900 tested, 4% active;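 active means thallium signal drop more than 5 SD beyond the mean of the no-compound control wells, seen in both duplicate plates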;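 further: signal is fluorescence rise after thallium addition divided by baseline fluorescence; plate controls were assay buffer only for no effect and full block by chlorpromazine control for full effect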
# HEK293 Tl ctr: thallium flux in non-induced HEK293 cells, confirmation, counter-screen for KCNK9 inhibitor project, cell-based, second counter screen, non-induced KCNK9-HEK293. shares compounds with KCNK9 inh. FluxOR thallium flux. inhibition, % at 10 µM. 4,900 tested, 40% active. AID 492997, 2010;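 active means thallium signal drop beyond 5 SD of the untreated control mean, on both duplicate plates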;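 further: plate controls were buffer only IC0 wells for no effect and SID17386958 at its maximal inhibitory level for full effect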
# Starred values were filed as active, the others as inactive; i = inactive; nt = not tested or not shown. Sampled rows, rich in hits. Any-hit rate of the full collection: about 3.7%.
SMILES,KCNK3 block,KCNK9 inh,hERG protect,KCNQ1 pot,KCNQ1 block,Kir21 inh,KCNK9 block conf,Kir2-1 spec,HEK293 Tl ctr
Cc1cnc(NC(=O)CN2CCCCC2)s1,i,i,-9,i,i,-1.1,nt,nt,nt
CC12C=CC(=O)C=C1CC(O)C1C2CCC2(C)C1CCC2(C)O (stereo unspecified),i,nt,nt,nt,nt,nt,nt,nt,nt
NC(Cc1ccccc1)c1nn[nH]n1 (stereo unspecified),i,nt,nt,nt,nt,nt,nt,nt,nt
O=C(c1cccc(Cl)c1)C1CCCN(Cc2ccon2)C1 (stereo unspecified),i,i,-6,i,i,2.3,nt,nt,nt
O=C1NC(=O)C2(CCN(c3ccccc3)CC2)C(=O)N1,i,nt,nt,nt,nt,nt,nt,nt,nt
COC(=O)C1=C(C(=O)OC)C2OC1c1cc3ccccc3cc12,i,nt,nt,nt,nt,nt,nt,nt,nt
COC1=CC=C2[C@H]3Cc4ccc(OC)c5c4[C@@]2(CCN3C)[C@H]1O5,i,i,-2,i,i,-0.56,nt,nt,nt
COc1ccc(CNCCc2cccc(F)c2)c2ccccc12,nt,i,-11,i,i,-18*,nt,nt,nt
O=C(c1cccc(Cl)c1)C1CCCN(Cc2cccc3cnccc23)C1 (stereo unspecified),i,i,-11,i,i,-2.1,nt,nt,nt
O=C(c1ccc(Cl)cc1)C1CCCN(Cc2ccc3ncccc3c2)C1 (stereo unspecified),i,i,-28,i,i,-0.38,i,i,i
c1cc(OCCN2CC2)ccn1,i,nt,nt,nt,nt,nt,nt,nt,nt
CCOc1cc(CNC(C)C(O)c2ccccc2)cc(Cl)c1OCC (stereo unspecified),i,i,-8,i,i,-5.6*,nt,nt,nt
Cc1cc2c(cc1C)NP(=S)(c1ccccc1)N2,i,nt,nt,nt,nt,nt,nt,nt,nt
CCCCCn1c(=O)c(C(=O)Nc2cccc(C)n2)c(O)c2ccccc21,i,i,-4,i,i,-1.5,nt,nt,nt
O=C(c1ccc2c(c1)OCO2)C1CCCN(Cc2ccc(F)c(F)c2)C1 (stereo unspecified),i,i,-13,i,i,-0.24,nt,nt,nt
COc1cccc(NP(=O)(Oc2ccccc2)Oc2ccccc2)c1,i,i,-17,i,i,-0.66,nt,nt,nt
COc1ccccc1CN1CCN(C(=O)COc2cccc(C)c2)CC1,i,i,-6,i,i,0.75,nt,nt,nt
CN(C(=O)Oc1cccc2ccccc12)C1C=CCC1 (stereo unspecified),i,nt,nt,nt,nt,nt,nt,nt,nt
